Compounds with a hit are over-represented: about 2% of the library has one in this group of screens.
B2AR ag: beta2AR agonists driving receptor internalization, primary screen, cell-based, FAP fluorogen, flow cytometry; Beta-2 adrenergic receptor (Homo sapiens), P07550; Am2.2-beta2AR cells; response, % (no concentration beside the values); 0.43% of 340,000 active; AID 504454, 2011;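 active = response above a set limit, near 3 SD of response in nonfluorescent compounds, cut at about 42% in these data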
H9c2 TAG inh: inhibitors of triacylglycerol accumulation, primary screen, cell-based, uHTS, fluorescence, H9c2; H9c2 cells, Nile Red lipid (TAG) fluorescence; cells loaded with 200 µM oleic acid; inhibition, % at 12.5 µM; 0.66% of 230,000 active;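 active = pattern-corrected inhibition of lipid staining of at least 50% with the nuclear-stain viability signal not falling by more than 50%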;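 note: 0% = DMSO wells and 100% = triacsin C control wells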
NTR1 agonist: agonists of human NTR1, primary screen, imaging, U2OS cells, beta-arrestin-GFP, high content; NTR1-U2OS beta-arrestin-GFP spot imaging, agonist mode; 0.17% of 330,000 active; AID 493036, 2011; activation, % at 20 µM; Neurotensin receptor type 1 (Homo sapiens), P30989;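 active = activation at or above 40% of the spot to cytoplasm intensity ratio, with at least 20 cells analyzed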;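 note: 0% = DMSO without peptide and 100% = 100 nM NTR1 peptide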
Arrestin-AP2 inh: inhibitors of beta-arrestin/AP2 binding, primary screen, biochemical, GPCR trafficking, flow cytometry. beta-arrestin 1 C-terminal peptide binding to AP2 beta2-adaptin appendage (human). FITC-arrestin peptide / GST-AP2 beads; AP2 beta2 appendage carries R879A mutation. inhibition, % at 10 µM. 0.31% of 340,000 active;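 active = inhibition above a set limit, near 3 SD of compounds lacking own fluorescence, cut at about 54% in these data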;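 note: plate controls were DMSO wells for no effect and 5 µM unlabelled arrestin peptide for full effect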
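system = GST-tagged AP2 beta2-adaptin appendage (R879A) on 4 µm glutathione beads | reagent = FITC-labelled arrestin peptide probe, 50 nM final | schedule = compound with beads 12 min RT, then probe 1 h RT | signal = HyperCyt-sampled flow cytometry, FL1 channel, ex 488/em 535 nm | read-out = percent response from loss of bead-bound FITC fluorescence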
GRK2 aptamer HTS: compounds blocking aptamer binding on GRK2 – biochemical, human GRK2, bead flow cytometry, HTS, primary screen; FAM-aptamer displacement from GRK2; inhibition of aptamer binding, % at 10 µM; AID 488847, 2010; 0.59% of 330,000 active;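 active = inhibition of aptamer binding above 40%, roughly 3 SD of noise, on plates passing a quality check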;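 note: median bead fluorescence of bound FAM aptamer so fluorescent compounds give negative values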
Target sequence (P25098 whole entry, looked up): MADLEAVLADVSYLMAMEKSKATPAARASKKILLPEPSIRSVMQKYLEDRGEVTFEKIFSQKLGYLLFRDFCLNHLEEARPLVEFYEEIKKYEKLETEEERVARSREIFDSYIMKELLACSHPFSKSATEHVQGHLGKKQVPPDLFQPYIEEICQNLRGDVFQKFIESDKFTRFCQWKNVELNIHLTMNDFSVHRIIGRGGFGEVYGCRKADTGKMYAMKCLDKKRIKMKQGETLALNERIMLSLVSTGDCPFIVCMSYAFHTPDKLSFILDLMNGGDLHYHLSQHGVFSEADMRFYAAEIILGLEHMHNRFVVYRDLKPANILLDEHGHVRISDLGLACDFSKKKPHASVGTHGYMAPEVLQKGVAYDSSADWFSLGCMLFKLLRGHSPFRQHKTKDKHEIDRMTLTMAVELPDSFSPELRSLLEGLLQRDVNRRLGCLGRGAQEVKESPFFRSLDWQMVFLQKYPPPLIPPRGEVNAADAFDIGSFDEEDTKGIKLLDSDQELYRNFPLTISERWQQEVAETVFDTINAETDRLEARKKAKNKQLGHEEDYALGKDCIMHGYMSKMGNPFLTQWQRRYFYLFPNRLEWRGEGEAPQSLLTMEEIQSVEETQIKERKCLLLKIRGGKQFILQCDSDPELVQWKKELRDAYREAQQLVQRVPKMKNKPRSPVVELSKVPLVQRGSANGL
Lipid droplet: inhibitors of hepatocyte lipid droplet formation, primary screen, imaging, high-throughput imaging, BODIPY stain; AML12 mouse hepatocytes, oleate lipid droplets; inhibition, % at 6.5 µM; 0.4% of 240,000 active; AID 1656, 2009;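 active = lipid droplet intensity inhibited by at least 50%, with more than 500 cells counted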
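Assay system: AML12 mouse liver cells | Compound: 6.5 µM single-point dosing | Schedule: Overnight exposure | Technique: Fluorescence imaging, 20x objective, two fields per well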
GRK2 CP1: GRK2 aptamer-displacing inhibitors, retest, confirmation, biochemical, cherry pick 1, bead flow cytometry. shares compounds with GRK2 aptamer HTS. bead-bound GRK2, FAM-aptamer displacement. aptamer displacement, % at 10 µM. 4% of 2,000 active. AID 504451, 2011;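 active = aptamer displacement above 40%, near three times the noise of non-fluorescent compounds, on plates passing quality checks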;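 note: negative values mostly reflect intrinsic compound fluorescence rather than true enhancement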
FAM quench CP1: quenches fluorescent RNA aptamer, GRK2 hit artifact; 2,000 tested, under 10 active; Carboxyfluorescein RNA aptamer on beads, flow cytometry quenching; stronger effect = lower value; shares compounds with GRK2 aptamer HTS; fluorescence response (% of DMSO), % at 10 µM;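 active = compounds that quench the bead-bound fluorescent RNA probe, cutting fluorescence to under half of the solvent control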;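 note: counterscreen run without GRK2 so only probe quenching by compound is measured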
GRK2 CP2: GRK2 aptamer-displacing inhibitors, hit retest, confirmation, biochemical, cherry pick 2, bead flow cytometry; shares compounds with GRK2 aptamer HTS; bead-bound GRK2, FAM-aptamer displacement; inhibition of aptamer binding, % at 10 µM; 360 tested, under 10 active;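 active = inhibition of aptamer binding above 40%, about triple the noise seen with nonglowing compounds, on plates passing quality control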;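 note: negative values mostly come from compounds that fluoresce themselves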
FAM quench CP2: counter-screen for GRK2 binding hits: quenchers of fluorescent RNA aptamer. shares compounds with GRK2 aptamer HTS. carboxyfluorescein RNA aptamer beads, flow cytometry quenching; stronger effect = lower value. fluorescence response vs DMSO, % at 10 µM. 360 tested, under 10 active. AID 588494;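 active = response vs DMSO under 50%, meaning signal dropped by over half, treated as fluorescence quencher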;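 note: labelled aptamer on streptavidin beads without GRK2 as a quench counter-screen; 100% = bead fluorescence of DMSO wells and lower means quenching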
An asterisk follows results filed as active; · = no result given.

SMILES | B2AR ag | H9c2 TAG inh | NTR1 agonist | Arrestin-AP2 inh | GRK2 aptamer HTS | Lipid droplet | GRK2 CP1 | FAM quench CP1 | others
COc1ccc(NC(=O)c2cc(S(=O)(=O)N3CCc4ccccc43)cn2C)c(OC)c1 | 4 | -20 | 0 | 14 | 2 | 4 | · | ·
COc1ccc(N2CCN(Cc3nc4cc(Cl)ccc4c(=O)[nH]3)CC2)cc1 | 2 | -5 | 3 | 10 | 3 | 4 | · | · | GRK2 CP2=5;FAM quench CP2=107
COc1ccc(-c2nnc(C(C)Nc3cccc(C(=O)NC4CC4)c3)o2)cc1 (configuration not stated) | -4 | -36 | 0 | -8 | 11 | · | 2 | 100
CCc1ccc(NC(=O)CSc2nc3ccccc3nc2N2CCCCC2)cc1 | · | 11 | 2 | 9 | 69* | 48 | -2 | 92
Cn1ccnc1C1CCCCN1Cc1nc(Cc2cccc(C(F)(F)F)c2)no1 (configuration not stated) | 4 | 0 | 0 | -23 | 0 | -14 | -1 | 101
CSc1ccc(C(=O)C2CCCN(C(=O)CCCn3cncn3)C2)cc1 (configuration not stated) | 7 | -3 | 1 | 18 | 76* | -2 | 6 | 96
CC(C(=O)N1CCOCCOCCOCC1)N1C(=O)c2ccccc2C1=O (configuration not stated) | -5 | -3 | 1 | 17 | 86* | 1 | -1 | 98
Cc1ccccc1-c1nc(CS(=O)(=O)CC(=O)NCc2ccc3c(c2)OCO3)c(C)o1 | -8 | -8 | 7 | 4 | 83* | 23 | 0 | 89 | GRK2 CP2=11;FAM quench CP2=97
Cc1ccc(C(=O)Nn2cnnc2)cc1[N+](=O)[O-] | -2 | · | 1 | 4 | 47* | · | 0 | 101
CN(Cc1cccnc1)Cc1c(C(=O)N2CCc3ccccc3C2)nc2ccc(Cl)cn12 | -27 | 7 | 0 | -3 | 93* | -2 | -1 | 100
O=C(COC(=O)Cc1ccc(Cl)cc1)NCc1ccc(F)cc1 | 13 | -6 | -3 | 1 | 0 | · | · | ·
O=C(NCc1ccccc1)c1cccc(NC(=O)c2ccco2)c1 | -2 | -25 | 0 | -2 | 2 | · | 2 | 93
CN(CC(=O)Nc1ccc(N2CCOCC2)cc1)C(=O)CCc1ccccc1Cl | -5 | 27 | -1 | -9 | 0 | · | -1 | 98
COCCNC(=O)c1ccc(CS(=O)(=O)c2ccccc2C)o1 | -5 | · | 0 | 6 | 0 | -5 | · | ·
COc1cccc(NC(=O)c2cccs2)c1 | -7 | · | -2 | 4 | 2 | -16 | · | ·
Cc1ccc(S(=O)(=O)CCC(=O)NCc2ccc(Cl)cc2)cc1 | -5 | -4 | 0 | -8 | 0 | -2 | · | ·
COc1cc(C)c(NC(=O)c2cccc(S(=O)(=O)N3CCCC3)c2)cc1OC | 1 | 9 | 3 | -18 | 3 | · | · | ·
O=C(OCc1nnc(-c2ccccc2)o1)C1CC(=O)N(CCc2ccccc2)C1 (configuration not stated) | 4 | -2 | -1 | 5 | 3 | · | 1 | 102

Source: PubChem
